# Experimental data taken from ChEMBL document CHEMBL1949525, “Boranophosphate isoster controls P2Y-receptor subtype selectivity and metabolic stability of dinucleoside polyphosphate analogues” (J Med Chem, 2012).
# Calls of active or inactive are those of the source. No cut-off for these calls is given here.
# Columns and labels:
# e-NPP1 = assay: (§1) Stability of the compound assessed as human e-NPP1-mediated hydrolysis at pH 8.5 after 20 mins by HPLC analysis; format: ADME; settings: human, human e-NPP1 enzyme, pH 8.5; read-out: Drug degradation
# Method in brief: (§2)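 Human NPP1 preparation preincubated 3 min at 37 °C in 1 mM CaCl2, 200 mM NaCl, 10 mM KCl, 100 mM Tris, pH 8.5. Started with 0.2 mM dinucleotide solution (added volume) and stopped after 20 min in ice-cold perchloric acid. Neutralised with KOH, then NMP formation followed by HPLC. Percent substrate hydrolysed is the mean of two experiments run in triplicate.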
# [1] = as §1; format: ADME; settings: buffer, pH 8.5, 20 min; for Drug degradation: 20 min; method in brief: as §2
# [2] = Chemical stability of the compound at pH mimicking gastric juice acidity; format: physicochemical; settings: simulated gi fluid
# [3] = Chemical stability of the compound at physiological conditions; format: physicochemical
# [4] = target: P2Y purinoceptor 1 (Meleagris gallopavo) (UniProt P49652); assay: (§3) Agonist activity at turkey P2Y purinoceptor 1 expressed in human 1321N1 cells assessed as increase in intracellular calcium concentration by spectrofluorimetry; format: functional, cell-based
# P2Y purinoceptor 2 [5] = target: T1, P2Y purinoceptor 2 (Homo sapiens, UniProt P41231); assay: Agonist activity at human P2Y purinoceptor 2 expressed in human 1321N1 cells assessed as increase in intracellular calcium concentration by spectrofluorimetry; format: functional, cell-based
# P2Y purinoceptor 1 = P2Y purinoceptor 1 (Meleagris gallopavo, UniProt P49652); assay: as §3; format: functional, cell-based; settings: read-out: EC50
# P2Y purinoceptor 4 [6] = target: T2, P2Y purinoceptor 4 (Homo sapiens, UniProt P51582); assay: Agonist activity at human P2Y purinoceptor 4 expressed in human 1321N1 cells assessed as increase in intracellular calcium concentration by spectrofluorimetry; format: functional, cell-based; settings: 1321-n1
# Method in brief: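 1321N1 astrocytoma cells (no endogenous P2Y receptors) stably expressing hP2Y4, grown in DMEM with 5% FBS, penicillin/streptomycin and 500 μg/mL G-418. Fura-2-loaded cell suspensions; compounds applied at various concentrations, 37 °C, 10 mM Hepes-buffered saline pH 7.4 with 1 mM CaCl2/MgCl2. Peak [Ca2+]i rise by dual-excitation fluorometry gives EC50; UTP reference agonist; three experiments on separate days.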
# P2Y purinoceptor 6 = P2Y purinoceptor 6 (Rattus norvegicus, UniProt Q63371); assay: Agonist activity at rat P2Y purinoceptor 6 expressed in human 1321N1 cells assessed as increase in intracellular calcium concentration by spectrofluorimetry; format: functional, cell-based
# Method in brief: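 1321N1 astrocytoma cells lacking endogenous P2Y receptors, stably transfected with turkey P2Y1, human P2Y2, human P2Y4 or rat P2Y6, grown in DMEM with 5% FBS, penicillin/streptomycin and 500 µg/mL G-418. Fura-2-loaded cell suspensions were exposed at 37 °C in 10 mM Hepes-buffered saline, pH 7.4, with 1 mM CaCl2 and 1 mM MgCl2. Peak [Ca2+]i rise by dual-excitation spectrofluorometry across concentrations; EC50 from curve fits; three experiments on separate days per subtype.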
# [7] = target: P2Y purinoceptor 6 (Rattus norvegicus) (UniProt Q63371); assay: Antagonist activity at rat P2Y purinoceptor 6 expressed in human 1321N1 cells assessed as inhibition of UDP-induced increase in intracellular calcium concentration by spectrofluorimetry; format: functional, cell-based
# Method in brief: (§4)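 Fura-2-loaded 1321N1 transfectants (turkey P2Y1, human P2Y2/P2Y4, rat P2Y6) in Hepes-buffered saline, pH 7.4, at 37 °C. Analogues were tested against equimolar reference agonist: 2-MeS-ADP for P2Y1, UTP for P2Y2/4, UDP for P2Y6. Blockade of the [Ca2+]i rise was followed by dual-excitation spectrofluorometry.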
# P2Y purinoceptor 4 [8] = target: T2, P2Y purinoceptor 4; assay: Antagonist activity at human P2Y purinoceptor 4 expressed in human 1321N1 cells assessed as inhibition of UTP-induced increase in intracellular calcium concentration by spectrofluorimetry; format: functional, cell-based; method in brief: as §4
# P2Y purinoceptor 2 [9] = target: T1, P2Y purinoceptor 2; assay: Antagonist activity at human P2Y purinoceptor 2 expressed in human 1321N1 cells assessed as inhibition of UTP-induced increase in intracellular calcium concentration by spectrofluorimetry; format: functional, cell-based; method in brief: as §4
# [10] = target: P2Y purinoceptor 1 (Meleagris gallopavo) (UniProt P49652); assay: Agonist activity at turkey P2Y purinoceptor 1 expressed in human 1321N1 cells assessed as increase in intracellular calcium concentration at 100 uM by spectrofluorimetry; format: functional, cell-based
# [11] = target: P2Y purinoceptor 1 (Meleagris gallopavo) (UniProt P49652); assay: Antagonist activity at turkey P2Y purinoceptor 1 expressed in human 1321N1 cells assessed as inhibition of 2-Sme-ADP-induced increase in intracellular calcium concentration by spectrofluorimetry; format: functional, cell-based; method in brief: as §4
# P2Y purinoceptor 6, sequence (Q63371 whole entry): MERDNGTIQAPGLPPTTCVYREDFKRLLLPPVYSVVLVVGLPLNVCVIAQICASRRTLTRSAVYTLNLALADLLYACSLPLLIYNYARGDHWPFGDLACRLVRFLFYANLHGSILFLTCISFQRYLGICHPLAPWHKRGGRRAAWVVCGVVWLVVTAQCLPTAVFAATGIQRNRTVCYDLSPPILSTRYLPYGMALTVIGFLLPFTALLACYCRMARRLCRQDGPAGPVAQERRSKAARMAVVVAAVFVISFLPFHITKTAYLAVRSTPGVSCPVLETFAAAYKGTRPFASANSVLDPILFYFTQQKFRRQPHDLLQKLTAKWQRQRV
# P2Y purinoceptor 6 (Rattus norvegicus), sequence (Q63371 whole entry): as above
# P2Y purinoceptor 1, sequence (P49652 whole entry): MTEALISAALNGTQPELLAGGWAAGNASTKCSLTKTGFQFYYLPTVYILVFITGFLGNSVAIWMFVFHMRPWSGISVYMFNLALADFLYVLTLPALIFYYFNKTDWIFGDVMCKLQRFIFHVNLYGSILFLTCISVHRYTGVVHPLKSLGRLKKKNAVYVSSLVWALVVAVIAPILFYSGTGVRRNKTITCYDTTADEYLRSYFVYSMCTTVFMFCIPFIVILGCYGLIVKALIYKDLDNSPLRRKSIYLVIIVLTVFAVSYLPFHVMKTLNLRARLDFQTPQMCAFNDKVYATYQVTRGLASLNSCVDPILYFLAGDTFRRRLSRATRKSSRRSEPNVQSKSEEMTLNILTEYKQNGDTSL
# P2Y purinoceptor 1 (Meleagris gallopavo), sequence (P49652 whole entry): as above
# T2 sequence (P51582 whole entry): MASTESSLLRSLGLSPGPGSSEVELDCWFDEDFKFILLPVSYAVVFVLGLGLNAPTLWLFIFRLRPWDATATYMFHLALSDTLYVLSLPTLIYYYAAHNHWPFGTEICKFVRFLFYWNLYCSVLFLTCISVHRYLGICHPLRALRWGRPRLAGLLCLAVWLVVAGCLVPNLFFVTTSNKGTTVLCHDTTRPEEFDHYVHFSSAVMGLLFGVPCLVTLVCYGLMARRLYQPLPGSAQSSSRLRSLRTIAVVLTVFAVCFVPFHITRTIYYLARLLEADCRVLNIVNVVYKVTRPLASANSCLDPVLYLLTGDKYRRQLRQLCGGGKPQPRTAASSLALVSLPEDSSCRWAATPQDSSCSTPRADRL
# T1 sequence (P41231 whole entry): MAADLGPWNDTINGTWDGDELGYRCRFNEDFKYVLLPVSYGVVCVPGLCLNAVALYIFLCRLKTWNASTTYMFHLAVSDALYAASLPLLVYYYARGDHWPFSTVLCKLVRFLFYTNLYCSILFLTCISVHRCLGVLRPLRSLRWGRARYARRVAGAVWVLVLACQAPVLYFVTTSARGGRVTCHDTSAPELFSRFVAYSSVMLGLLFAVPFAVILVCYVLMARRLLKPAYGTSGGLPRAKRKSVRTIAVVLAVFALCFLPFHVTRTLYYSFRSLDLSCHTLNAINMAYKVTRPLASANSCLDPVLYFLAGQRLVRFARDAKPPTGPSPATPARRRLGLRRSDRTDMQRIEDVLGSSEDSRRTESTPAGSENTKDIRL
smiles,measurement,setting,value
Nc1ncnc2c1ncn2[C@@H]1O[C@H](COP(=O)(O)OP(=O)(O)OP(=O)(O)OP(=O)(O)OC[C@H]2O[C@@H](n3ccc(=O)[nH]c3=O)[C@H](O)[C@@H]2O)[C@@H](O)[C@H]1O,metabolised at 20 min,e-NPP1,18%
BP(=O)(OP(=O)(O)OC[C@H]1O[C@@H](n2ccc(=O)[nH]c2=O)[C@H](O)[C@@H]1O)OP(=O)(O)OC[C@H]1O[C@@H](n2ccc(=O)[nH]c2=O)[C@H](O)[C@@H]1O.CCCCN(CCCC)CCCC.CCCCN(CCCC)CCCC.CCCCN(CCCC)CCCC,Stability,[1],Stable
same,Stability,[2],Stable
same,Stability,[3],Stable
same,Activity,[4],inactive
same,Activity,P2Y purinoceptor 2 [5],inactive
BP(=O)(OP(=O)(O)OP(=O)(O)OC[C@H]1O[C@@H](n2cnc3c(N)ncnc32)[C@H](O)[C@@H]1O)OP(=O)(O)OP(=O)(O)OC[C@H]1O[C@@H](n2cnc3c(N)ncnc32)[C@H](O)[C@@H]1O.CCCCN(CCCC)CCCC.CCCCN(CCCC)CCCC.CCCCN(CCCC)CCCC.CCCCN(CCCC)CCCC.CCCCN(CCCC)CCCC,Stability,[1],Unstable
same,Stability,[2],Stable
same,Stability,[3],Stable
same,Activity,[4],Active
same,Activity,P2Y purinoceptor 2 [5],inactive
BP(=O)(OP(=O)(O)OP(=O)(O)OC[C@H]1O[C@@H](n2ccc(=O)[nH]c2=O)[C@H](O)[C@@H]1O)OP(=O)(O)OP(=O)(O)OC[C@H]1O[C@@H](n2ccc(=O)[nH]c2=O)[C@H](O)[C@@H]1O.CCCCN(CCCC)CCCC.CCCCN(CCCC)CCCC.CCCCN(CCCC)CCCC.CCCCN(CCCC)CCCC.CCCCN(CCCC)CCCC,Stability,[1],Stable
same,Stability,[2],Stable
same,Stability,[3],Stable
same,Activity,[4],inactive
same,Activity,P2Y purinoceptor 2 [5],inactive
O=c1ccn([C@@H]2O[C@H](COP(=O)(O)OP(=O)(O)OP(=O)(O)OC[C@H]3O[C@@H](n4ccc(=O)[nH]c4=O)[C@H](O)[C@@H]3O)[C@@H](O)[C@H]2O)c(=O)[nH]1,metabolised at 20 min,e-NPP1,21%
Nc1ncnc2c1ncn2[C@@H]1O[C@H](COP(=O)(O)OP(=O)(O)OP(=O)(O)OC[C@H]2O[C@@H](n3cnc4c(N)ncnc43)[C@H](O)[C@@H]2O)[C@@H](O)[C@H]1O,metabolised at 20 min,e-NPP1,22%
BP(=O)(OP(=O)(O)OC[C@H]1O[C@@H](n2cnc3c(N)ncnc32)[C@H](O)[C@@H]1O)OP(=O)(O)OP(=O)(O)OC[C@H]1O[C@@H](n2cnc3c(N)ncnc32)[C@H](O)[C@@H]1O.CCCCN(CCCC)CCCC.CCCCN(CCCC)CCCC.CCCCN(CCCC)CCCC.CCCCN(CCCC)CCCC (stereo in doubt; 6A),metabolised at 20 min,e-NPP1,1.6%
same,EC50,P2Y purinoceptor 1,3 µM
same,EC50,P2Y purinoceptor 2 [5]; 1321-n1,Not Active
same,EC50,P2Y purinoceptor 4 [6],Not Active
BP(=O)(OP(=O)(O)OC[C@H]1O[C@@H](n2ccc(=O)[nH]c2=O)[C@H](O)[C@@H]1O)OP(=O)(O)OP(=O)(O)OC[C@H]1O[C@@H](n2ccc(=O)[nH]c2=O)[C@H](O)[C@@H]1O.CCCCN(CCCC)CCCC.CCCCN(CCCC)CCCC.CCCCN(CCCC)CCCC.CCCCN(CCCC)CCCC (stereo in doubt; 7A),EC50,P2Y purinoceptor 6; read-out: EC50,1.93 µM
same,metabolised at 20 min,e-NPP1,3%
same,EC50,P2Y purinoceptor 4 [6],Not Active
BP(=O)(OP(=O)(O)OC[C@H]1O[C@@H](n2ccc(=O)[nH]c2=O)[C@H](O)[C@@H]1O)OP(=O)(O)OP(=O)(O)OC[C@H]1O[C@@H](n2ccc(=O)[nH]c2=O)[C@H](O)[C@@H]1O.CCCCN(CCCC)CCCC.CCCCN(CCCC)CCCC.CCCCN(CCCC)CCCC.CCCCN(CCCC)CCCC (stereo in doubt; 7B),Activity,[7],inactive
same,Activity,P2Y purinoceptor 4 [8],inactive
same,Activity,P2Y purinoceptor 2 [9],inactive
same,Activity,[10],Active
same,Activity,[11],inactive
BP(=O)(OP(=O)(O)OC[C@H]1O[C@@H](n2cnc3c(N)ncnc32)[C@H](O)[C@@H]1O)OP(=O)(O)OP(=O)(O)OC[C@H]1O[C@@H](n2ccc(=O)[nH]c2=O)[C@H](O)[C@@H]1O.CCCCN(CCCC)CCCC.CCCCN(CCCC)CCCC.CCCCN(CCCC)CCCC.CCCCN(CCCC)CCCC (stereo in doubt; 8A) [listing 1 of 2 here],EC50,P2Y purinoceptor 6; read-out: EC50,1.29 µM
same,metabolised at 20 min,e-NPP1,1.5%
same,EC50,P2Y purinoceptor 2 [5]; 1321-n1,Not Active
same,EC50,P2Y purinoceptor 4 [6],Not Active
BP(=O)(OP(=O)(O)OC[C@H]1O[C@@H](n2cnc3c(N)ncnc32)[C@H](O)[C@@H]1O)OP(=O)(O)OP(=O)(O)OC[C@H]1O[C@@H](n2ccc(=O)[nH]c2=O)[C@H](O)[C@@H]1O.CCCCN(CCCC)CCCC.CCCCN(CCCC)CCCC.CCCCN(CCCC)CCCC.CCCCN(CCCC)CCCC (stereo in doubt; 8A) [listing 2 of 2 here],Activity,[7],inactive
same,Activity,P2Y purinoceptor 4 [8],inactive
same,Activity,P2Y purinoceptor 2 [9],inactive
same,Activity,[10],Active
same,Activity,[11],inactive
BP(=O)(OP(=O)(O)OC[C@H]1O[C@@H](n2ccc(=O)[nH]c2=O)[C@H](O)[C@@H]1O)OP(=O)(O)OP(=O)(O)OC[C@H]1O[C@@H](n2cnc3c(N)ncnc32)[C@H](O)[C@@H]1O.CCCCN(CCCC)CCCC.CCCCN(CCCC)CCCC.CCCCN(CCCC)CCCC.CCCCN(CCCC)CCCC (stereo in doubt; 9A),EC50,P2Y purinoceptor 6; read-out: EC50,20.9 µM
same,metabolised at 20 min,e-NPP1,3%
same,EC50,P2Y purinoceptor 1,0.5 µM
same,EC50,P2Y purinoceptor 4 [6],Not Active
BP(=O)(OC[C@H]1O[C@@H](n2cnc3c(N)ncnc32)[C@H](O)[C@@H]1O)OP(=O)(O)OP(=O)(O)OC[C@H]1O[C@@H](n2cnc3c(N)ncnc32)[C@H](O)[C@@H]1O.CCCCN(CCCC)CCCC.CCCCN(CCCC)CCCC.CCCCN(CCCC)CCCC (stereo in doubt; 10A),EC50,P2Y purinoceptor 6; 1321-n1,Not Active
same,Drug degradation,[1],0%
same,EC50,P2Y purinoceptor 1,0.76 µM
same,EC50,P2Y purinoceptor 2 [5]; 1321-n1,Not Active
same,EC50,P2Y purinoceptor 4 [6],Not Active
BP(=O)(OC[C@H]1O[C@@H](n2ccc(=O)[nH]c2=O)[C@H](O)[C@@H]1O)OP(=O)(O)OP(=O)(O)OC[C@H]1O[C@@H](n2ccc(=O)[nH]c2=O)[C@H](O)[C@@H]1O.CCCCN(CCCC)CCCC.CCCCN(CCCC)CCCC.CCCCN(CCCC)CCCC (stereo in doubt; 11A),EC50,P2Y purinoceptor 6; read-out: EC50,0.72 µM
same,Drug degradation,[1],0%
same,EC50,P2Y purinoceptor 1,4.4 µM
same,EC50,P2Y purinoceptor 2 [5]; 1321-n1,Not Active
same,EC50,P2Y purinoceptor 4 [6],Not Active
BP(=O)(OC[C@H]1O[C@@H](n2ccc(=O)[nH]c2=O)[C@H](O)[C@@H]1O)OP(=O)(O)OP(=O)(O)OC[C@H]1O[C@@H](n2ccc(=O)[nH]c2=O)[C@H](O)[C@@H]1O.CCCCN(CCCC)CCCC.CCCCN(CCCC)CCCC.CCCCN(CCCC)CCCC (stereo in doubt; 11B),Activity,[7],inactive
same,Activity,P2Y purinoceptor 4 [8],inactive
same,Activity,P2Y purinoceptor 2 [9],inactive
same,Activity,[10],Active
same,Activity,[11],inactive
BP(=O)(OC[C@H]1O[C@@H](n2cnc3c(N)ncnc32)[C@H](O)[C@@H]1O)OP(=O)(O)OP(=O)(O)OP(=O)(O)OC[C@H]1O[C@@H](n2cnc3c(N)ncnc32)[C@H](O)[C@@H]1O.CCCCN(CCCC)CCCC.CCCCN(CCCC)CCCC.CCCCN(CCCC)CCCC.CCCCN(CCCC)CCCC (stereo in doubt; 12A),EC50,P2Y purinoceptor 6; 1321-n1,Not Active
same,Drug degradation,[1],2.5%
same,EC50,P2Y purinoceptor 1,1.48 µM
same,EC50,P2Y purinoceptor 2 [5]; read-out: EC50,25.9 µM
same,EC50,P2Y purinoceptor 4 [6],Not Active
BP(=O)(OC[C@H]1O[C@@H](n2ccc(=O)[nH]c2=O)[C@H](O)[C@@H]1O)OP(=O)(O)OP(=O)(O)OP(=O)(O)OC[C@H]1O[C@@H](n2ccc(=O)[nH]c2=O)[C@H](O)[C@@H]1O.CCCCN(CCCC)CCCC.CCCCN(CCCC)CCCC.CCCCN(CCCC)CCCC.CCCCN(CCCC)CCCC (stereo in doubt; 13B),Activity,[7],inactive
same,Activity,P2Y purinoceptor 4 [8],inactive
same,Activity,P2Y purinoceptor 2 [9],inactive
same,Activity,[10],Active
same,Activity,[11],inactive
Nc1ncnc2c1ncn2[C@@H]1O[C@H](COP(=O)(O)OP(=O)(O)OP(=O)(O)OP(=O)(O)OC[C@H]2O[C@@H](n3cnc4c(N)ncnc43)[C@H](O)[C@@H]2O)[C@@H](O)[C@H]1O [DIADENOSINE TETRAPHOSPHATE],metabolised at 20 min,e-NPP1,17%
